Test results: ChEMBL document CHEMBL3286111, “Tryptophan hydroxylase 1 (Tph-1)-targeted bone anabolic agents for osteoporosis” (J Med Chem, 2014)
The source made the active and inactive calls. The rule behind the calls is not given here.

Columns and labels:
Rattus norvegicus [1] = assay: Effect on brain serotonin level in ovariectomized rat at 1 to 20 mg/kg/day, po for 30 days by RP-HPLC analysis; assay type: functional, organism-based
Procedure, shortened: (§1)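 Female rats, 12 weeks old (220 g), bilateral ovariectomy under ip pentobarbital; from 3 days after surgery, 9a given orally once daily at 1, 10 or 20 mg/kg in 5% ethanol/95% water for 30 days, n = 8. Serum (HClO4-deproteinized) or brain homogenate (HClO4 plus NaH2PO4/acetonitrile) run on RP-C18 HPLC with fluorescence detection (ex 290/em 330 nm).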

Rattus norvegicus [2] = assay: Antiosteoporotic activity in ovariectomized rat assessed as increase in trabecular number at 10 to 20 mg/kg/day, po for 30 days by microcomputed tomographic analysis relative to control; assay type: functional, Trabecula
Procedure, shortened: (§2)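 Female rats, 12 weeks old, underwent bilateral ovariectomy; sham, OVX-vehicle and ip PTH 20 μg/kg/day groups were included; n = 8. Oral dosing at 1, 10 and 20 mg/kg/day in 5% ethanol/95% water began 3 days post-surgery, once daily for 30 days. Lumbar vertebrae were scanned by μCT for BV/TV, Tb.Th, Tb.N, Tb.Sp and BMD.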

Rattus norvegicus [3] = assay: Antiosteoporotic activity in ovariectomized rat assessed as increase in trabecular thickness at 1 mg/kg/day, po for 30 days by microcomputed tomographic analysis; assay type: functional, organism-based; conditions: Trabecula
Procedure, shortened: (§3)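 Ovariectomized 12-week-old female rats dosed orally once daily with 9a (1, 10, 20 mg/kg/day, 5% ethanol vehicle) for 30 days, beginning 3 days after surgery, n = 8 per group. Lumbar vertebrae were collected after CO2 euthanasia and scanned by micro-CT for BV/TV, Tb.Th, Tb.N, Tb.Sp and BMD.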

Rattus norvegicus [4] = assay: Effect on endometrial luminal epithelium with undeveloped endometrial gland in ovariectomized rat at 10 to 20 mg/kg/day, po for 30 days by hematoxylin-eosin staining-based light microscopic analysis; assay type: ADME, organism-based; design: route oral; conditions: in vivo, 720 h
Procedure, shortened: (§4)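 OVX rats dosed orally with 9a (1, 10, 20 mg/kg/day) for 30 days from 3 days post-surgery. Uteri and livers were collected at the end, then sectioned, stained and examined by light microscopy for endometrial luminal epithelium, glands and liver morphology/pathology.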

Rattus norvegicus [5] = assay: Effect on liver pathology in ovariectomized rat at 10 to 20 mg/kg/day, po for 30 days by hematoxylin-eosin staining-based light microscopic analysis; assay type: ADME, organism-based; design: route oral; conditions: in vivo, 720 h; procedure, shortened: as §4
Rattus norvegicus [6] = assay: Antiosteoporotic activity in ovariectomized rat assessed as decrease in trabecular separation at 10 to 20 mg/kg/day, po for 30 days by microcomputed tomographic analysis relative to control; assay type: functional, Trabecula; design: scale not given: the % may be the effect or the level left; procedure, shortened: as §2
Rattus norvegicus [7] = assay: Antiosteoporotic activity in ovariectomized rat assessed as increase in trabecular bone volume fraction at 10 to 20 mg/kg/day, po for 30 days by microcomputed tomographic analysis relative to control; assay type: functional, Trabecula; procedure, shortened: as §2
Rattus norvegicus [8] = assay: Antiosteoporotic activity in ovariectomized rat assessed as decrease in gut serotonin level at 20 mg/kg, po qd for 7 days by HPLC analysis relative to control; assay type: functional; design: scale not given: the % may be the effect or the level left
Procedure, shortened: (§5)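 Female rats, 12 weeks old (220 g), underwent bilateral ovariectomy under ip pentobarbital; sham controls included; n = 5 per group. Oral dosing in vehicle of 5% ethanol/95% water began 3 days post-surgery, once daily for 7 days. Small intestine (jejunum, ileum) was homogenised in 5% HClO4 and mobile phase. Serotonin was read by C18 HPLC with fluorescence detection (ex 290/em 330 nm).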

Rattus norvegicus [9] = assay: Antiosteoporotic activity in ovariectomized rat assessed as decrease in serum CTX-1 level at 10 to 20 mg/kg/day, po for 30 days by ELISA; assay type: functional, organism-based
Procedure, shortened: (§6)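 OVX female rats (12 weeks old), oral 9a at 1, 10 or 20 mg/kg per day in 5% ethanol vehicle, starting 3 days post-surgery, for 30 days, n = 8. Serum was taken at the end, centrifuged and stored at −20 °C. P1NP or CTX-1 was measured by ELISA kit and reported as means ± SD.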

Brain = assay: Drug uptake in ovariectomized rat brain at 10 to 20 mg/kg, po qd for 7 days by LC-MS analysis; assay type: ADME, organism-based; design: dose 10-20 mg/kg, route oral; conditions: in vivo, 168 h
Procedure, shortened: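 OVX rats given oral 9a at 10 or 20 mg/kg once daily for 7 days, starting 3 days after surgery, n = 5. Brain homogenate (about 2.0 g) extracted with 5% HClO4 and ethyl acetate, centrifuged; the organic layer was dried and analysed by LC-MS/MS (limit of detection 12.4 pg).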

Rattus norvegicus [10] = assay: Antiosteoporotic activity in ovariectomized rat assessed as increase in trabecular thickness at 10 to 20 mg/kg/day, po for 30 days by microcomputed tomographic analysis relative to control; assay type: functional, Trabecula; procedure, shortened: as §2
Rattus norvegicus [11] = assay: Antiosteoporotic activity in ovariectomized po dosed rat assessed as increase in serum P1NP level administered for 30 days by ELISA; assay type: functional, organism-based; procedure, shortened: as §6
Rattus norvegicus [12] = assay: Antiosteoporotic activity in ovariectomized po dosed rat assessed as decrease in serum serotonin level administered for 30 days by HPLC analysis; assay type: functional, organism-based; procedure, shortened: as §1
Rattus norvegicus [13] = assay: Antiosteoporotic activity in ovariectomized rat assessed as decrease in trabecular separation at 1 mg/kg/day, po for 30 days by microcomputed tomographic analysis; assay type: functional, organism-based; conditions: Trabecula; procedure, shortened: as §3
Rattus norvegicus [14] = assay: Antiosteoporotic activity in ovariectomized rat assessed as increase in trabecular bone volume fraction at 1 mg/kg/day, po for 30 days by microcomputed tomographic analysis; assay type: functional, organism-based; conditions: Trabecula; procedure, shortened: as §3
Rattus norvegicus [15] = assay: Antiosteoporotic activity in ovariectomized rat assessed as increase in bone mineral density at 10 to 20 mg/kg/day, po for 30 days by microcomputed tomographic analysis relative to control; assay type: functional; procedure, shortened: as §2
Rattus norvegicus [16] = assay: Antiosteoporotic activity in ovariectomized rat assessed as decrease in gut serotonin level at 10 mg/kg, po qd for 7 days by HPLC analysis relative to control; assay type: functional; design: scale not given: the % may be the effect or the level left; procedure, shortened: as §5
Rattus norvegicus [17] = assay: Antiosteoporotic activity in ovariectomized rat assessed as increase in bone mineral density at 1 mg/kg/day, po for 30 days by microcomputed tomographic analysis; assay type: functional, organism-based; procedure, shortened: as §3
Rattus norvegicus [18] = assay: Antiosteoporotic activity in ovariectomized rat assessed as increase in trabecular number at 1 mg/kg/day, po for 30 days by microcomputed tomographic analysis; assay type: functional, organism-based; conditions: Trabecula; procedure, shortened: as §3
[19] = Cytotoxicity against rat RBL2H3 cells by MTT assay; assay type: cell-based; design: concentration or dose not given beside the values; conditions: rbl-2h3
Procedure, shortened: (§7)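 RBL2H3 cells (α-MEM) or PC12 cells (D-MEM), both with 10% FBS, treated at a single dose in 0.1% DMSO; 0.1% DMSO control; 37 °C, 5% CO2. MTT (5 mg/mL) added 4 h before the end, then SDS/DMF lysis buffer (pH 7.2) for 6 h; absorbance read at 570 nm. Cytotoxicity % calculated from background-corrected OD versus control.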

Rattus norvegicus [20] = assay: Effect on liver morphology in ovariectomized rat at 10 to 20 mg/kg/day, po for 30 days by hematoxylin-eosin staining-based light microscopic analysis; assay type: ADME, organism-based; design: route oral; conditions: in vivo, 720 h; procedure, shortened: as §4
[21] = Cytotoxicity against rat PC12 cells by MTT assay; assay type: cell-based; conditions: pc-12; procedure, shortened: as §7

In the case of `CCOC(=O)CNC(=O)[C@]12CC[C@@H](C)[C@H](C)[C@H]1C1=CC[C@@H]3[C@@]4(C)Cc5nc6ccccc6nc5C(C)(C)[C@@H]4CC[C@@]3(C)[C@]1(C)CC2`, the Activity (Rattus norvegicus [1]) is reported as “inactive”, the Activity (Rattus norvegicus [2]) is reported as 43.3% and the Activity (Rattus norvegicus [3]) is reported as “inactive”. For the same compound, the Activity (Rattus norvegicus [4]) was “Non-toxic”, the Activity (Rattus norvegicus [5]) was “Non-toxic” and the Activity (Rattus norvegicus [6]) was -24.9%. For the same compound, the Activity (Rattus norvegicus [7]) was 28%, the Activity (Rattus norvegicus [8]) was 36% and the Activity (Rattus norvegicus [9]) was “inactive”. For the same compound, the Drug uptake (Brain) was “Not Active”, the Activity (Rattus norvegicus [10]) was 24% and the Activity (Rattus norvegicus [11]) was “Dose-dependent effect”. The Activity (Rattus norvegicus [12]) was “Dose-dependent effect”, the Activity (Rattus norvegicus [13]) was “inactive” and the Activity (Rattus norvegicus [14]) was “inactive”. For the same compound, the Activity (Rattus norvegicus [15]) was 22.6%, the Activity (Rattus norvegicus [16]) was 34% and the Activity (Rattus norvegicus [17]) was “inactive”. For the same compound, the Activity (Rattus norvegicus [18]) was “inactive”, the Activity [19] was 1% and the Activity (Rattus norvegicus [20]) was “Non-toxic”. For the same compound, the Activity [21] was “Non-toxic”.
